DENV2 CPE rescue – inhibitors of DENV2 cytopathic effect, primary screen, cell-based, plate reader, single concentration | DENV2-infected cells, cytopathic effect rescue | CPE inhibition, % at 9.99 µM | actives 1.7% (n = 350,000) | AID 651640, 2012; in the data active = CPE inhibition above about 20%, passing the limit was not always enough; inconclusive = no clear call, values can overlap the other calls; tested in BHK-21 cells;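 also: 0% = median of neutral control wells and 100% = median of positive control wells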
PfHsp90 yeast 2 – growth inhibition of PfHsp90-expressing yeast, primary screen, antimalarial PfHsp90 inhibitor project, S. cerevisiae, BacTiter-Glo luminescence, single point, set 2; BacTiter-Glo ATP, 48 h; yeast lacking PDR1 and PDR3 efflux regulators; inhibition, % at 9.4 µM; actives 0.32% (n = 310,000);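 active = every replicate shows inhibition above about 80%, whatever the replicate mean, limit read from the data; inconclusive = mean inhibition reaches the set limit but some replicate falls short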;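 also: 0% = DMSO neutral controls and 100% = 20 µM radicicol positive controls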
MLL AF4-AF9 inh – inhibitors of AF4 peptide binding to AF9, primary screen, biochemical, AlphaScreen, biotin-AF4 peptide, FLAG-AF9, single point; Protein AF-9 (Homo sapiens), P42568; inhibition, % at 10 µM; actives 0.47% (n = 350,000); AID 651704, 2012;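 active = every replicate reaching a set inhibition limit, whatever the replicate mean, cut at about 25% in these data; inconclusive = mean inhibition reaches that limit but some replicates miss it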;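 also: 0% = plate neutral control median and 100% = total signal loss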
Target sequence (P42568 whole entry, looked up): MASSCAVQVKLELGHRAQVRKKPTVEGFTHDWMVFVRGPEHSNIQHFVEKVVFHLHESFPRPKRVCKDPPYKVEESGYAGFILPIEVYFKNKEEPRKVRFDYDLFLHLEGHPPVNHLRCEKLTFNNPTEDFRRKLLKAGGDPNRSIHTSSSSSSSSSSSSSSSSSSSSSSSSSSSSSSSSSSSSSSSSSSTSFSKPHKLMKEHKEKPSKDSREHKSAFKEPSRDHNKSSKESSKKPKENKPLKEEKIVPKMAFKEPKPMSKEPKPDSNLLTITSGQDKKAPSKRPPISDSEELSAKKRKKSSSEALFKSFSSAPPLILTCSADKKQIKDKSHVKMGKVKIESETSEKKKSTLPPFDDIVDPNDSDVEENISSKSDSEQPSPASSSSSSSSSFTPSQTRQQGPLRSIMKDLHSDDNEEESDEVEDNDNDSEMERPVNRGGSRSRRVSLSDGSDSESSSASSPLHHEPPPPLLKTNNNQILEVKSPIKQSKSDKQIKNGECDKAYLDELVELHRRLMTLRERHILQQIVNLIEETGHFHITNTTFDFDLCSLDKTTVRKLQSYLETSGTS
Ecoli rRNA inh – reduced GFP signal of wild-type E. coli, primary screen, bacterial rRNA inhibitor project, GFP/RFP fluorescence, OD600, single point; E. coli WT GFP vs humanized-ribosome RFP mutants, 24 h; hits give low values; DMSO median 0, no signal -100; GFP signal change (wild-type ribosome), % (test concentration not listed); actives 1.6% (n = 350,000); AID 720706, 2013;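 active = significant combined selectivity score with lowered wild-type GFP, culture density cut under 30%, mutant RFP and density less affected; inactive = any of these conditions unmet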
Cneo AK release – Cryptococcus neoformans cell lysis inducers, primary screen, AK release luminescence, single concentration | C. neoformans lysis, adenylate kinase release luminescence, 4 h; normalised: neutral wells 0, clomiphene wells 100 | actives 0.2% (n = 360,000) | lysis activity, % at 15 µM;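 active = mean lysis activity across replicates of at least 80%, whatever share of replicates individually reach that level; inactive = mean lysis activity below 80%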
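Material – Cryptococcus neoformans yeast cells · Quantity – 5 × 10^6 yeast cells/mL · Buffer or medium – YPD medium · Compound – single dose · Timing – 4 h static compound exposure, 37 °C, read 1 h post-reagent · Signal – adenylate kinase release luminescence · Read-out basis – lysis from increased AK signal · Benchmarks – Clomiphene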
S100A4 MyoIIA – inhibitors of S100A4-myosin IIA peptide binding, primary screen, biochemical, fluorescence polarization, TAMRA-MyoIIA peptide; actives 0.14% (n = 360,000); Protein S100-A4 (Homo sapiens), P26447; inhibition, % at 10.7 µM;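 active = mean inhibition of at least 70% across replicates, with every replicate also reaching that level; inconclusive = mean inhibition reaches 70% but some replicates fall short; inactive = mean inhibition below 70%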
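Material: S100A4 monomer (human). Medium: Calcium-containing HEPES buffer, pH 7.2. Probe or stimulus: labelled myosin peptide probe, 5 nM. Compound dosing: one concentration per compound. Timing: polarization read 5 min after assay mix addition, stable 5–60 min. Benchmarks: DMSO as neutral control, TFP as positive control.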
AID977621 – growth inhibition of wild-type GFP E. coli, dose response, H69 mutant RFP, cherry-pick; 1,900 tested, under 10 active; activity change, negative = inhibition at 50 µM; E. coli wild-type GFP strain growth, fluorescence, 24 h; shares compounds with Ecoli rRNA inh;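 active = Wild-type ribosome reporter drop at least double the humanized mutant ribosome reporter drop, growth loss under a set limit; inconclusive = no clear call, values can overlap the other calls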;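 also: wild-type GFP and H69 mutant RFP strains grown together 50/50 in each well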
AID977628 – E. coli growth inhibition, wild-type GFP versus h24 humanized RFP strain, dose response, h24 mutant RFP vs wild-type GFP, cherry-pick; shares compounds with Ecoli rRNA inh; E. coli WT GFP strain growth, fluorescence, 24 h; activity change, negative = inhibition at 50 µM; 1,900 tested, under 10 active; AID 977628, 2014;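 active = compound lowering the normal-ribosome reporter at least twice as much as the humanized-ribosome reporter, growth loss under a set limit; inconclusive = no clear call, values can overlap the other calls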;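 also: wild-type GFP and h24 humanized RFP strains co-cultured 1 to 1 per well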
Starred values were filed as active, the others as inactive; ? = inconclusive; . = not tested or not shown. Shown are actives, neighbours in structure and some others; about 3.2% of the full set was active somewhere.

SMILES | DENV2 CPE rescue | PfHsp90 yeast 2 | MLL AF4-AF9 inh | Ecoli rRNA inh | Cneo AK release | S100A4 MyoIIA | AID977628 | others
O=C(Nc1cccc(F)c1)N1CC(=O)N2[C@@H](CO)[C@@H](c3ccc(-c4ccc(F)cc4)cc3)[C@@H]2C1 | -6 | . | -7 | -55 | . | -7 | .
C[C@@H]1CN([C@@H](C)CO)C(=O)Cc2cc(NC(=O)Cc3ccccc3)ccc2O[C@H]1CN(C)S(=O)(=O)c1cccs1 | -3 | . | -5 | -2 | -1 | 8 | .
CO[C@H]1CN(C)C(=O)c2ccc(NC(=O)C3CCC3)cc2OC[C@H](C)N(Cc2cccnc2)C[C@@H]1C | -8 | . | 0 | -4 | 1 | -7 | .
CC(=O)c1ccc(OCC(=O)Nc2ccc3c(c2)CCC3)cc1 | . | -42 | -3 | -26* | . | -4 | -5.3 | AID977621=-5.5
COc1ccc(S(=O)(=O)Nc2ccc3c(c2)C(=O)N([C@@H](C)CO)C[C@H](C)[C@H](CN(C)C(=O)Cc2ccccc2)OCCCC[C@H](C)O3)cc1 | 9 | . | 0 | 1 | -3 | -6 | .
CCN(CC)CCNC(=O)c1cc2cc3ccc(OC)cc3nc2o1 | 5 | 7 | 2 | -19* | 0 | -3 | ? | AID977621=-7.9
Nc1nc(Nc2ccccc2F)nc(NCc2ccco2)c1[N+](=O)[O-] | 1 | -20 | -2 | -20* | . | -5 | . | AID977621=?
COc1ccc2c3c(n(C)c2c1)[C@H](CO)N(CC1CCCC1)CC31CN(C(=O)Nc2ccccc2)C1 | 5 | . | -1 | -5 | . | 2 | .
C[C@H](NC(=O)C[C@H]1CC[C@@H](NC(=O)C2CCOCC2)[C@H](CO)O1)c1ccccc1 | -3 | . | 1 | 2 | 3 | 5 | .
CCN1CCn2c3c(c4cc(Cl)ccc42)CCCC31 (stereo not drawn) | . | -25 | 12 | . | -1 | -16 | .
Cc1sc2ncnc(N/N=C/c3cccc(O)c3)c2c1C | . | 4 | . | . | . | . | .
C[C@@H]1CN([C@@H](C)CO)C(=O)c2cc(NC(=O)Nc3ccc4c(c3)OCO4)ccc2O[C@@H](C)CCCCO[C@@H]1CN(C)S(=O)(=O)c1ccccc1 | 11 | . | 0 | -1 | -1 | -21 | .

Screens as filed in PubChem BioAssay.
